# PubChem BioAssay
# The source made the active and inactive calls.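 The calls were made as follows, unless noted: active = viability at or below 10% of carrier control in both of two separate runs; inconclusive = viability at or below 10% in only one of the two runs; inactive = the rest.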
# What was measured:
# [1] = reducers of endogenous Her2 protein level, primary screen, SKBR3 breast tumor cells, AlphaScreen, ATP viability (AID 461;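 active = Her2 level under about 52% in both replicate screens, with viability over 70% of control, limit read from the data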;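 as to Her2 level: lower value means less Her2 protein in the cells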;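 as to viability: percent of carrier control wells set as 100% viability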); conditions: 18-24 h, measured here: SKBR3 viability, ATP luminescence, at 10 µM
# [2] = molecular target: Receptor tyrosine-protein kinase erbB-2 (Homo sapiens) (UniProt P04626); assay: as above; conditions: 18-24 h, at 10 µM, stronger effect = lower value
# [3] = SK-BR-3 cell growth inhibitors, pilot screen, 24 h, human (AID 572); conditions: SK-BR-3 viability, CellTiter-Glo luminescence, at 10 µM, stronger effect = lower value;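 also: compound exposure lasted between 18 and 24 h rather than exactly 24 h; 100% = carrier-treated control wells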
# [4] = HUVEC growth inhibition – cell-based, human, primary screen (AID 575;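 active = viability at or below 30% in both replicate assays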;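 also: 100% = median of untreated cell wells with 0.1% DMSO on each plate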); conditions: HUVEC proliferation, CellTiter-Glo luminescence, 72 h; at 10 µM; stronger effect = lower value
# In short: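 System – primary HUVEC, no more than 12 passages · Medium – Low-serum (2% FBS) EBM, supplemented · Times – 72 h exposure, 37 °C, 5% CO2, 30 min RT equilibration · Measured by – luminescent ATP assay · Read-out – % viability relative to median vehicle-well signal on each plate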
# [5] = growth inhibitors of H69AR lung tumor, primary screen, human, duplicate replicates (AID 580;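 active = viability at or under a set limit in both replicates, limit being median viability minus 3 SD, cut at about 48% in these data, passing the limit was not always enough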;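 also: 100% = mean luminescence of untreated wells and 0% = no signal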); conditions: H69AR lung tumor cells viability, ATP luminescence, 72 h; at 10 µM; stronger effect = lower value
# [6] = reversal of MRP1-mediated doxorubicin resistance, pilot screen, H69AR cells, doxorubicin co-treatment (AID 601;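 active = viability loss from added drug above about 55%, and viability with drug at most 40%, in both replicates, limit read from the data, passing the limit was not always enough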); conditions: CellTiter-Glo, 72 h, at 10 µM; for differential viability (reversal): stronger effect = higher value
# [7] = 384-well plate pilot, post-Golgi transport modulator project, inhibition of yeast transport mutant growth (AID 636; in the data active = inhibition above about 31%); conditions: absorbance 615 nm, about 18 h, stronger effect = higher value
# [8] = growth suppression of yeast trafficking mutant, preliminary HTS, modulators of trafficking downstream of Golgi apparatus project, 1536-format plate, OD 615 nm (AID 637; in the data active = inhibition above about 30%); conditions: yeast transport mutant growth, absorbance 615 nm, 18 h; stronger effect = higher value
# [9] = H69AR cells + 2 uM doxorubicin, measured here: viability with 2 uM doxorubicin, stronger effect = lower value
# [10] = H69AR cells, compound alone cytotoxicity
# Chain of Receptor tyrosine-protein kinase erbB-2 (Homo sapiens) (P04626 whole entry, looked up): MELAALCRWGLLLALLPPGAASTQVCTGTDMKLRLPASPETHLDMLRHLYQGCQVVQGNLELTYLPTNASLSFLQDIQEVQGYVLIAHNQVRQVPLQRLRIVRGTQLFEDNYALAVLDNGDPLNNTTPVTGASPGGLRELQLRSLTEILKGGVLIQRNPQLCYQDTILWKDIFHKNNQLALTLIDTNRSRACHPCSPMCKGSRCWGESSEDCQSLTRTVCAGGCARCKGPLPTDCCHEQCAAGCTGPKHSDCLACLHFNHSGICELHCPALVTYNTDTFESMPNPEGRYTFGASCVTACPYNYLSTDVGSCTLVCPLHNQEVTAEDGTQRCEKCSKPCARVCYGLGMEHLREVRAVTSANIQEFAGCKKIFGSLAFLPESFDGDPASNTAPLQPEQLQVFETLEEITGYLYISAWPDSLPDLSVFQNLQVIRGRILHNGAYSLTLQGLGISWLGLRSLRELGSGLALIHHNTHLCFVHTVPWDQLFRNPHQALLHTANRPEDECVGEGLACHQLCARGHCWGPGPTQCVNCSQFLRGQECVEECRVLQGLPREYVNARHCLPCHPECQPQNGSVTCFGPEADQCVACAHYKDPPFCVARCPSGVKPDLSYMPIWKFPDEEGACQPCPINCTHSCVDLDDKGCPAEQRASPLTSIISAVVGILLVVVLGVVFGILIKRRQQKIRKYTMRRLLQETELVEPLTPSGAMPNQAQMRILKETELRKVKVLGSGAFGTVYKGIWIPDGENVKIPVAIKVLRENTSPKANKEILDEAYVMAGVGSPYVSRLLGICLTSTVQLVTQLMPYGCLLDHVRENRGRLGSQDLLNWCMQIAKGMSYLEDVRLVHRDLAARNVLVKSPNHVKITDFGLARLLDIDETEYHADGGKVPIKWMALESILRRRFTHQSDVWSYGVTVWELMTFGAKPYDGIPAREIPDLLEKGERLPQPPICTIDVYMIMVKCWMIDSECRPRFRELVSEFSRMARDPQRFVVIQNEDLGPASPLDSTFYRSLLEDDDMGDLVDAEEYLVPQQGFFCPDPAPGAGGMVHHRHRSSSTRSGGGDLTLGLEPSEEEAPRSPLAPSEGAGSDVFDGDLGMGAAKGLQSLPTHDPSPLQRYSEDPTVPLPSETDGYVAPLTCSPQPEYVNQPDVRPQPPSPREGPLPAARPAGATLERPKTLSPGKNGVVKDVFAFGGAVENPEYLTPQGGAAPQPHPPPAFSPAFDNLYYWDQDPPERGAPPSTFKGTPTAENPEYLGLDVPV
SMILES,viability [1] [%],Her2 level [2],viability [3],viability [4],viability [5],differential viability (reversal) ([6]; H69AR cells + 2 uM doxorubicin),"viability [6, 9] [%]","viability [6, 10] [%]",inhibition [7],inhibition [8]
O=C(COc1ccccc1Cl)OCC(=O)N1CCN(S(=O)(=O)c2ccccc2)CC1,101,85% (inactive),101% (inactive),89.4% (inactive),87.4% (inactive),-1.84% (inactive),89.2,87.4,-6.13% (inactive),-2.79% (inactive)
CC(C)C(c1nnnn1C1CCCC1)N1CCN(C(=O)c2ccco2)CC1 (stereo not given),114,96% (inactive),114% (inactive),82.1% (inactive),88.8% (inactive),15.8% (inactive),72.9,88.8,-1.82% (inactive),-11.8% (inactive)
CN(CC(O)COCc1cccs1)C1CCCCC1 (stereo not given),93.5,90% (inactive),93.5% (inactive),93.2% (inactive),106% (inactive),10.9% (inactive),95.4,106,-3.47% (inactive),5.57% (inactive)
O=C1CN(C(=O)COC(=O)C23CC4CC(CC(O)(C4)C2)C3)c2ccccc2N1,115,85.5% (inactive),115% (inactive),104% (inactive),96.6% (inactive),10.6% (inactive),86.1,96.6,-7.97% (inactive),3.65% (inactive)
CN1CCN(C(=O)c2cnn3c(C(F)F)cc(C4CC4)nc23)CC1,95,88.5% (inactive),95% (inactive),103% (inactive),94.4% (inactive),9.3% (inactive),85.1,94.4,-2.63% (inactive),3.23% (inactive)
C/C(=C\C(=O)O)CC(=O)O,100,119% (inactive),100% (inactive),98% (inactive),84.5% (inactive),-15.7% (inactive),100,84.5,-7.5% (inactive),5.25% (inactive)
CC(=O)Nc1ccc(-c2nn[nH]n2)cc1Cl,87,89% (inactive),87% (inactive),104% (inactive),104% (inactive),8.39% (inactive),95.6,104,-1.6% (inactive),-2.9% (inactive)
O=c1c2ccccc2nc(SCc2cn3ccsc3n2)n1-c1ccc(F)cc1,73,102% (inactive),73% (inactive),64.6% (inactive),102% (inactive),-13.3% (inactive),115,102,-6.44% (inactive),1.43% (inactive)
CCOC(=O)CSC1=C(C#N)C(c2ccc(Cl)cc2)C(C(=O)OC)C(=O)N1 (stereo not given),104,143% (inactive),104% (inactive),85.4% (inactive),88.5% (inactive),0.1% (inactive),88.4,88.5,-4.74% (inactive),4.83% (inactive)
CC1=C(C(=O)OC(C)C)C(C2CC=CCC2)NC(=O)N1 (stereo not given),95.5,113% (inactive),95.5% (inactive),98.5% (inactive),87.3% (inactive),-1.42% (inactive),88.7,87.3,0.77% (inactive),-10.7% (inactive)
Cn1cccc1-c1nc2ccc(NC(=O)c3ccco3)cc2[nH]1,114,93% (inactive),114% (inactive),120% (inactive),77% (inactive),-4.33% (inactive),81.4,77,-2.76% (inactive),-3.65% (inactive)
Cn1c(=O)c2c(nc(NCC3CCCO3)n2C)n(C)c1=O (stereo not given),102,104% (inactive),102% (inactive),105% (inactive),103% (inactive),7.24% (inactive),95.5,103,-1.33% (inactive),-3.11% (inactive)
O=C(NCCc1ccccc1)C1CCCN(S(=O)(=O)c2cccs2)C1 (stereo not given),89,91% (inactive),89% (inactive),112% (inactive),93.8% (inactive),7.11% (inactive),86.7,93.8,1.79% (inactive),-0.33% (inactive)
COc1ccc(C(=O)CSc2nc(C)cc(=O)[nH]2)cc1,99.5,87.5% (inactive),99.5% (inactive),99.7% (inactive),101% (inactive),10% (inactive),91.4,101,-3.2% (inactive),2.1% (inactive)
O=C(CSc1nc2ccccc2nc1SCC(=O)N1CCOCC1)N1CCOCC1,100,98% (inactive),100% (inactive),110% (inactive),95.7% (inactive),1.15% (inactive),94.5,95.7,-1.03% (inactive),0.17% (inactive)
CC(=O)N1CCc2cc(S(=O)(=O)CCC(=O)N3CCN(C(=O)c4ccco4)CC3)ccc21,99,88.5% (inactive),99% (inactive),104% (inactive),98.2% (inactive),10.1% (inactive),88.1,98.2,-5.47% (inactive),2.95% (inactive)

SMILES,viability [1] [%],Her2 level [2],viability [3],viability [4],viability [5],differential viability (reversal) ([6]; H69AR cells + 2 uM doxorubicin),"viability [6, 9] [%]","viability [6, 10] [%]",inhibition [7],inhibition [8]
CCOC(=O)Cc1csc(NC(=O)CSc2nnc(-c3ccncc3)n2Cc2ccco2)n1,107,82.5% (inactive),107% (inactive),94.1% (inactive),97.6% (inactive),7.66% (inactive),89.9,97.6,-5.14% (inactive),5.24% (inactive)
CN(C(=O)c1ccncc1)C1CC(C)(C)N(O)C(C)(C)C1,124,96.5% (inactive),124% (inactive),87.7% (inactive),92.3% (inactive),-1.93% (inactive),94.2,92.3,-7.11% (inactive),-6.36% (inactive)
CCSc1nc2c(c(=O)n(C)c(=O)n2C)n1Cc1ccc(Cl)cc1,70.5,71% (inactive),70.5% (inactive),63.2% (inactive),83% (inactive),-4.85% (inactive),87.9,83,-0.92% (inactive),2.36% (inactive)
Cc1cc(=O)oc(C)c1C(=O)O,102,118% (inactive),102% (inactive),97.1% (inactive),92% (inactive),7.3% (inactive),84.7,92,-6.1% (inactive),9.34% (inactive)
COC(=O)[C@H](CCSC)NC(=O)Nc1cc(C)ccc1C,124,89% (inactive),124% (inactive),84.1% (inactive),82.2% (inactive),-7.82% (inactive),90,82.2,-6.22% (inactive),5.71% (inactive)
COc1ccccc1C(=O)Nc1ccc(N2CCN(Cc3ccccc3)CC2)cc1,81.5,75.5% (inactive),81.5% (inactive),66.8% (inactive),89.6% (inactive),2.1% (inactive),87.5,89.6,-5.2% (inactive),1.97% (inactive)
CCN(CC)C(=O)C1=C(C)NC(=O)NC1c1c(F)cccc1Cl (stereo not given),108,108% (inactive),108% (inactive),96.8% (inactive),101% (inactive),13.7% (inactive),87.2,101,-3.82% (inactive),4.92% (inactive)
CCCn1c(SCC(=O)Nc2cc(C)on2)nc2c1c(=O)n(C)c(=O)n2C,100,118% (inactive),100% (inactive),87% (inactive),100% (inactive),15.7% (inactive),84.6,100,0% (inactive),-4.19% (inactive)
CSc1ccccc1C(=O)NC1CC2CCC1C2 (stereo not given),102,89.5% (inactive),102% (inactive),92.9% (inactive),94.8% (inactive),7.59% (inactive),87.2,94.8,-5.33% (inactive),5.65% (inactive)
COc1ccccc1-c1nc(SCc2ccccn2)n[nH]1,104,78.5% (inactive),104% (inactive),98.3% (inactive),97.2% (inactive),5.32% (inactive),91.9,97.2,-1.89% (inactive),-2.06% (inactive)
CC(C)(C)c1nc(CN2CCOCC2)ccc1O,109,96.5% (inactive),109% (inactive),106% (inactive),101% (inactive),4.21% (inactive),96.6,101,-7.03% (inactive),-0.82% (inactive)
O=C(Cn1c(C(=O)NCC2CCCO2)cc2sccc21)c1ccccc1 (stereo not given),94.5,100% (inactive),94.5% (inactive),101% (inactive),90.3% (inactive),7.12% (inactive),83.2,90.3,-1.56% (inactive),-5.56% (inactive)
COc1cc(CN2CCSCC2)cc(OC)c1OC,89.5,150% (inactive),89.5% (inactive),88.8% (inactive),109% (inactive),21% (inactive),87.7,109,-0.65% (inactive),-1.83% (inactive)
COc1ccc(-n2c(=O)cc(N3CCN(Cc4ccccc4)CC3)[nH]c2=O)cc1,87,105% (inactive),87% (inactive),94% (inactive),92.7% (inactive),-17.5% (inactive),110,92.7,0.26% (inactive),-4% (inactive)
CC(C)(C)OC(=O)N1CC=C2C(C#N)=C(N)C(C#N)(C#N)[C@H](c3cccnc3)[C@H]2C1,88,100% (inactive),88% (inactive),81.1% (inactive),86.3% (inactive),-12.4% (inactive),98.7,86.3,-2.67% (inactive),14% (inactive)
